Measurements as given in the array DNA melting data of Ke et al. (doi:10.1101/2024.01.08.574731).

Legend:
[1] = melting temperature; fluorescence melt of hairpins on a sequencing array, two-state fit, raised by 9.35 °C to match UV melts; details: sodium 0.088 M
Outline: (§1)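 Library hairpins on a sequenced MiSeq flow cell carried annealed Cy3 and quencher oligos, and their Cy3 fluorescence was imaged in 50 mM Na-HEPES pH 8.0 with 25 mM NaCl, in 2.5 °C steps up to 60 °C. Signals were normalised to Cy3 before quenching and to control constructs. Melting temperature and folding enthalpy were obtained from bootstrapped two-state fits, combined by inverse-variance weighting across four replicates, and the fitted temperatures were then raised by 9.35 °C to match UV melts.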

[2] = folding enthalpy; higher = less favourable; fluorescence melt of hairpins on a sequencing array, two-state fit; details: sodium 0.088 M
Outline: as §1

Question: Which Tm [1] does the source give for GGACGAGCGAAAGCTTCC (((..(((....)))))) here?
Answer: 29.5 °C

Question: What about the folding enthalpy [2] of the same sequence?
Answer: -9.29 kcal/mol

Question: With GGACGCGAAAGCGAATCC ((((((....)))..))) as the sequence, how does the Tm [1] read?
Answer: 36.5 °C

Question: What about the folding enthalpy [2] of the same sequence?
Answer: -13.5 kcal/mol

Question: With GGACGCGAAAGCGCTTCC ((((((....)))..))) as the sequence, how does the Tm [1] read?
Answer: 47.5 °C

Question: What about the folding enthalpy [2] of the same sequence?
Answer: -13.2 kcal/mol

Question: What does the source list for GGACGCGAAAGCGTGTCC ((((((....)))..)))?
Answer: Tm [1]: 54 °C; folding enthalpy [2]: -12.7 kcal/mol

Question: For GGACGCGGAAACGCACCC ((..(((....)))..)), which Tm [1] is on record?
Answer: 33.7 °C

Question: What about the folding enthalpy [2] of the same sequence?
Answer: -10.1 kcal/mol

Question: Which Tm [1] does the source give for GGACGCGGAAACGTGTCC ((((.((....)).)))) here?
Answer: 62.2 °C

Question: And the folding enthalpy [2]?
Answer: -43.4 kcal/mol

Question: With GGACGGGGAAACCTGTCC ((((.((....)).)))) as the sequence, how does the Tm [1] read?
Answer: 56.8 °C

Question: And the folding enthalpy [2]?
Answer: -44.5 kcal/mol

Question: Which Tm [1] does the source give for GGACTACGAAAGTACTCC (((.(((....))).))) here?
Answer: 34.9 °C

Question: What about the folding enthalpy [2] of the same sequence?
Answer: -13.3 kcal/mol

Question: Which Tm [1] does the source give for GGACTACGAAAGTATTCC (((.(((....))).))) here?
Answer: 39.2 °C

Question: What about the folding enthalpy [2] of the same sequence?
Answer: -34.8 kcal/mol

Question: What does the source list for GGACTAGGAAACTAGCCC ((.((((....)))).))?
Answer: Tm [1]: 42.1 °C; folding enthalpy [2]: -24.5 kcal/mol

Question: For GGACTAGGAAACTAGTCC (((((((....))))))), which Tm [1] is on record?
Answer: 61.5 °C

Question: And the folding enthalpy [2]?
Answer: -44 kcal/mol

Question: Which Tm [1] does the source give for GGACTAGGAAACTAGTTC (.(((((....))))).) here?
Answer: 41.3 °C

Question: And the folding enthalpy [2]?
Answer: -31.9 kcal/mol

Question: For GGACTCGAAAGAGCATCC ((((((....)))..))), which Tm [1] is on record?
Answer: 24.9 °C

Question: What about the folding enthalpy [2] of the same sequence?
Answer: -9.49 kcal/mol

Question: With GGACTCGAAAGAGGATCC ((((((....)))..))) as the sequence, how does the Tm [1] read?
Answer: 37 °C

Question: And the folding enthalpy [2]?
Answer: -17.9 kcal/mol

Question: For GGACTCGAAAGAGGCTCC ((((((....)))..))), which Tm [1] is on record?
Answer: 48.9 °C

Question: What about the folding enthalpy [2] of the same sequence?
Answer: -13.3 kcal/mol

Question: For GGACTCGAAAGAGTTTCC ((((((....)))..))), which Tm [1] is on record?
Answer: 36.8 °C

Question: And the folding enthalpy [2]?
Answer: -13.8 kcal/mol

Question: Which Tm [1] does the source give for GGACTCGGAAACGAATCC (((.(((....))).))) here?
Answer: 40.9 °C

Question: And the folding enthalpy [2]?
Answer: -26.7 kcal/mol

Question: With GGACTCGGAAACGGGTCC ((((.((....)).)))) as the sequence, how does the Tm [1] read?
Answer: 57.4 °C

Question: And the folding enthalpy [2]?
Answer: -36.4 kcal/mol

Question: For GGACTGAAAAGTCC (((((....))))), which Tm [1] is on record?
Answer: 59.9 °C

Question: And the folding enthalpy [2]?
Answer: -25.9 kcal/mol

Question: For GGACTGGAAACAGTCC ((((((....)))))), which Tm [1] is on record?
Answer: 59.8 °C

Question: What about the folding enthalpy [2] of the same sequence?
Answer: -30.2 kcal/mol

Question: For GGACTGGCGAAAGCCTCC (((..(((....)))))), which Tm [1] is on record?
Answer: 31.6 °C

Question: And the folding enthalpy [2]?
Answer: -9.14 kcal/mol

Question: Which results are given for GGACTGGGAAACCGGTCC ((((.((....)).))))?
Answer: Tm [1]: 58.6 °C; folding enthalpy [2]: -39.9 kcal/mol

Question: Which Tm [1] does the source give for GGACTGGGAAACTGGTCC ((((..(....)..)))) here?
Answer: 45.5 °C

Question: What about the folding enthalpy [2] of the same sequence?
Answer: -25 kcal/mol

Question: Which results are given for GGACTTCGAAAGAATCC (((.(((....))))))?
Answer: Tm [1]: 35.2 °C; folding enthalpy [2]: -21.7 kcal/mol

Question: With GGACTTCGAAAGAATTCC (((.(((....))).))) as the sequence, how does the Tm [1] read?
Answer: 36.8 °C

Question: And the folding enthalpy [2]?
Answer: -31.9 kcal/mol

Question: With GGACTTGGAAACAAGTCC (((((((....))))))) as the sequence, how does the Tm [1] read?
Answer: 64.7 °C

Question: What about the folding enthalpy [2] of the same sequence?
Answer: -51.1 kcal/mol

Question: What does the source list for GGACTTGGAAACGAGTCC (((((.(....).)))))?
Answer: Tm [1]: 52.4 °C; folding enthalpy [2]: -39.4 kcal/mol

Question: For GGAGAAGGAAACTCCTCC ((((.((....)).)))), which Tm [1] is on record?
Answer: 36 °C

Question: And the folding enthalpy [2]?
Answer: -22.6 kcal/mol

Question: Which results are given for GGAGACGAAAGTCCATCC ((((((....)))..)))?
Answer: Tm [1]: 30.3 °C; folding enthalpy [2]: -10.1 kcal/mol

Question: With GGAGAGCGAAAGCTTTCC (((.(((....))).))) as the sequence, how does the Tm [1] read?
Answer: 53.6 °C

Question: What about the folding enthalpy [2] of the same sequence?
Answer: -31.6 kcal/mol

Question: Which results are given for GGAGAGGAAACTCTCC ((((((....))))))?
Answer: Tm [1]: 56.9 °C; folding enthalpy [2]: -35.1 kcal/mol

Question: For GGAGAGGGAAACCTCTTC (.(((((....))))).), which Tm [1] is on record?
Answer: 45.8 °C

Question: What about the folding enthalpy [2] of the same sequence?
Answer: -21.5 kcal/mol

Question: Which results are given for GGAGATCGAAAGATTTCC (((.(((....))).)))?
Answer: Tm [1]: 46.5 °C; folding enthalpy [2]: -33 kcal/mol

Question: Which Tm [1] does the source give for GGAGATTCGAAAGAATCC (((..(((....)))))) here?
Answer: 38.7 °C

Question: And the folding enthalpy [2]?
Answer: -13.3 kcal/mol

Question: Which Tm [1] does the source give for GGAGCAGGAAACTGCTCC (((((((....))))))) here?
Answer: 69.1 °C

Question: And the folding enthalpy [2]?
Answer: -33.4 kcal/mol

Question: For GGAGCCGAAAGGCCATCC ((((((....)))..))), which Tm [1] is on record?
Answer: 31.6 °C

Question: What about the folding enthalpy [2] of the same sequence?
Answer: -8.68 kcal/mol

Question: For GGAGCCGAAAGGCCTTCC ((((((....)))..))), which Tm [1] is on record?
Answer: 46.2 °C

Question: And the folding enthalpy [2]?
Answer: -15.4 kcal/mol

Question: Which Tm [1] does the source give for GGAGCCGAAAGGCGGTCC ((((((....)))..))) here?
Answer: 48.1 °C

Question: What about the folding enthalpy [2] of the same sequence?
Answer: -9.55 kcal/mol

Question: With GGAGCCGCGAAAGCGTCC (((..(((....)))))) as the sequence, how does the Tm [1] read?
Answer: 30.7 °C

Question: And the folding enthalpy [2]?
Answer: -10.9 kcal/mol

Question: For GGAGCGGGAAACCGTTCC (((.(((....))).))), which Tm [1] is on record?
Answer: 54.9 °C

Question: And the folding enthalpy [2]?
Answer: -38.4 kcal/mol

Question: Which results are given for GGAGCGGGAAACTGCTCC (((((.(....).)))))?
Answer: Tm [1]: 60.9 °C; folding enthalpy [2]: -45 kcal/mol

Question: For GGAGCTCGAAAGAGGTCC (((.(((....))).))), which Tm [1] is on record?
Answer: 65.9 °C

Question: And the folding enthalpy [2]?
Answer: -37.8 kcal/mol

Question: Which results are given for GGAGCTGGAAACGGTTCC (((.(.(....).).)))?
Answer: Tm [1]: 37.6 °C; folding enthalpy [2]: -17.5 kcal/mol

Question: For GGAGGACCGAAAGGTTCC (((..(((....)))))), which Tm [1] is on record?
Answer: 42.9 °C

Question: And the folding enthalpy [2]?
Answer: -12.6 kcal/mol

Question: Which Tm [1] does the source give for GGAGGAGCGAAAGCTTCC (((..(((....)))))) here?
Answer: 38.6 °C

Question: What about the folding enthalpy [2] of the same sequence?
Answer: -13.4 kcal/mol
